From ChEMBL document CHEMBL4011650, “3-Hydroxy-1H-quinazoline-2,4-dione as a New Scaffold To Develop Potent and Selective Inhibitors of the Tumor-Associated Carbonic Anhydrases IX and XII” (J Med Chem, 2017)

Experiments:
Carbonic anhydrase 9 = Carbonic anhydrase 9 (Homo sapiens, UniProt Q16790)
Carbonic anhydrase 2 = Carbonic anhydrase 2 (Homo sapiens, UniProt P00918); experiment: Inhibition of recombinant human carbonic anhydrase 2 preincubated for 15 mins prior to testing by phenol red based stopped-flow CO2 hydration assay
Carbonic anhydrase 1 = Carbonic anhydrase 1 (Homo sapiens, UniProt P00915); experiment: Inhibition of recombinant human carbonic anhydrase 1 preincubated for 15 mins prior to testing by phenol red based stopped-flow CO2 hydration assay
[1] = Antiproliferative activity against human HT-29 cells assessed as cell viability at 300 uM after 48 hrs under normoxic conditions by MTT assay relative to control; format: cell-based; conditions: read-out: Activity
Method in brief: (§1)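 HT-29 cells in high-glucose DMEM with 20% FBS were seeded at 1·10^4/well and treated 24 h later. Incubation was under normoxia (20% O2, air with 5% CO2) at 37 °C for 16, 48 or 72 h. Viability was read by MTT reduction (1 mg/ml, 30 min), with formazan in DMSO read at 550 nm, relative to untreated control set at 100%. Quadruplicates on at least three cell batches.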

[2] = Antiproliferative activity against human HT-29 cells assessed as cell viability at 100 uM after 72 hrs under normoxic conditions by MTT assay relative to control; format: cell-based; conditions: read-out: Activity
Method in brief: as §1

HT-29 [3] = experiment: Antiproliferative activity against human HT-29 cells assessed as cell viability at 30 uM after 48 hrs under hypoxic conditions by MTT assay relative to control; format: functional; conditions: HT-29, 48 h, read-out: Activity
Method in brief: (§2)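 HT-29 cells were grown in high-glucose DMEM with 20% FBS, seeded at 1·10^4/well and dosed 24 h later. Incubation was in a hypoxic chamber (0.1% O2, 5% CO2, balance N2) for 16, 48 or 72 h. Cells were washed, given MTT 1 mg/ml for 30 min at 37 °C, and formazan was dissolved in DMSO and read at 550 nm. Viability is % of untreated control, mean ± S.E.M.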

[4] = Antiproliferative activity against human HT-29 cells assessed as cell viability at 100 uM after 48 hrs under normoxic conditions by MTT assay relative to control; format: cell-based; conditions: read-out: Activity
Method in brief: as §1

[5] = Antiproliferative activity against human HT-29 cells assessed as cell viability at 30 uM after 72 hrs under normoxic conditions by MTT assay relative to control; format: cell-based; conditions: read-out: Activity
Method in brief: as §1

HT-29 [6] = experiment: Antiproliferative activity against human HT-29 cells assessed as cell viability at 100 uM after 48 hrs under hypoxic conditions by MTT assay relative to control; format: functional; conditions: HT-29, 48 h, read-out: Activity
Method in brief: as §2

HT-29 [7] = experiment: Antiproliferative activity against human HT-29 cells assessed as cell viability at 300 uM after 48 hrs under hypoxic conditions by MTT assay relative to control; format: functional; conditions: HT-29, 48 h, read-out: Activity
Method in brief: as §2

[8] = Antiproliferative activity against human HT-29 cells assessed as cell viability at 30 uM after 48 hrs under normoxic conditions by MTT assay relative to control; format: cell-based; conditions: read-out: Activity
Method in brief: as §1

HT-29 [9] = experiment: Antiproliferative activity against human HT-29 cells assessed as cell viability at 100 uM after 72 hrs under hypoxic conditions by MTT assay relative to control; format: functional; conditions: HT-29, 72 h, read-out: Activity
Method in brief: as §2

HT-29 [10] = experiment: Antiproliferative activity against human HT-29 cells assessed as cell viability at 30 uM after 72 hrs under hypoxic conditions by MTT assay relative to control; format: functional; conditions: HT-29, 72 h, read-out: Activity
Method in brief: as §2

HT-29 [11] = experiment: Antiproliferative activity against human HT-29 cells assessed as cell viability at 300 uM after 72 hrs under hypoxic conditions by MTT assay relative to control; format: functional; conditions: HT-29, 72 h, read-out: Activity
Method in brief: as §2

[12] = Antiproliferative activity against human HT-29 cells assessed as cell viability at 300 uM after 72 hrs under normoxic conditions by MTT assay relative to control; format: cell-based; conditions: read-out: Activity
Method in brief: as §1

Carbonic anhydrase 1, sequence (P00915 whole entry): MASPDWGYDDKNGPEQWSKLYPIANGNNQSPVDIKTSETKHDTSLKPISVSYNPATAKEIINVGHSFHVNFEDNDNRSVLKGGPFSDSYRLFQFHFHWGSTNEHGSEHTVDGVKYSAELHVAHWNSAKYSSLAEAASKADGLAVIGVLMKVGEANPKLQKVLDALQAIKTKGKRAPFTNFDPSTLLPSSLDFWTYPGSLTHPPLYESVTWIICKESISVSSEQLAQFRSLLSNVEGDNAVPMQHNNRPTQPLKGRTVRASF

Row | SMILES | Ki (Carbonic anhydrase 9) [µM] | Ki (Carbonic anhydrase 2) [µM] | Ki (Carbonic anhydrase 1) [µM] | viability at 48 h, 300 µM [1] [%] | viability at 72 h, 100 µM [2] [%] | viability at 30 µM (HT-29 [3]) [%] | viability at 48 h, 100 µM [4] [%] | viability at 72 h, 30 µM [5] [%] | viability at 100 µM (HT-29 [6]) [%] | viability at 300 µM (HT-29 [7]) [%] | viability at 48 h, 30 µM [8] [%] | viability at 100 µM (HT-29 [9]) [%] | viability at 30 µM (HT-29 [10]) [%] | viability at 300 µM (HT-29 [11]) [%] | viability at 72 h, 300 µM [12] [%]
1 | O=c1[nH]c2cc(Cl)c(-n3cccc3)cc2c(=O)n1O | 0.0083 | > 10 | > 10 | – | – | – | – | – | – | – | – | – | – | – | –
2 | O=c1[nH]c2cc(C(F)(F)F)ccc2c(=O)n1O | 0.0082 | > 10 | > 10 | – | – | – | – | – | – | – | – | – | – | – | –
3 | O=c1[nH]c2cc(Cl)c(Cl)cc2c(=O)n1O | 0.0082 | > 10 | > 10 | 9.44 | 73.5 | 106 | 91 | 107 | 76 | 14.8 | 93.4 | 78.1 | 93.3 | 24.5 | 20.6
4 | O=c1[nH]c2ccccc2c(=O)n1O | 0.48 | > 10 | > 10 | – | – | – | – | – | – | – | – | – | – | – | –
5 | O=C(O)COn1c(=O)[nH]c2cc(Cl)c([N+](=O)[O-])cc2c1=O | 0.018 | > 10 | > 10 | – | – | – | – | – | – | – | – | – | – | – | –
6 | O=c1[nH]c2cc(Cl)cc(Cl)c2c(=O)n1O | 0.0077 | > 10 | > 10 | 91 | 95.9 | 101 | 93.8 | 94.2 | 102 | 104 | 92.6 | 87 | 93 | 78.9 | 94.9
7 | CC(=O)Nc1nnc(S(N)(=O)=O)s1 [ACETAZOLAMIDE] | – | – | – | 101 | 95.8 | 108 | 101 | 97.6 | 102 | 85.7 | 96.8 | 111 | 107 | 84.1 | 93.2
8 | O=C(O)CCC(=O)Nc1cc2c(=O)n(O)c(=O)[nH]c2cc1Cl | 0.007 | > 10 | > 10 | – | – | – | – | – | – | – | – | – | – | – | –
9 | O=C(Nc1cc2c(=O)n(O)c(=O)[nH]c2cc1Cl)c1ccccc1 | 0.0588 | > 10 | > 10 | – | – | – | – | – | – | – | – | – | – | – | –
10 | O=C(O)CCC(=O)Nc1ccc2[nH]c(=O)n(O)c(=O)c2c1 | 0.0648 | > 10 | > 10 | – | – | – | – | – | – | – | – | – | – | – | –
11 | O=c1[nH]c2ccc(Cl)cc2c(=O)n1O | 0.0482 | > 10 | > 10 | – | – | – | – | – | – | – | – | – | – | – | –
12 | COn1c(=O)[nH]c2cc(Cl)ccc2c1=O | 0.208 | > 10 | > 10 | – | – | – | – | – | – | – | – | – | – | – | –
13 | O=c1[nH]c2ccc(-n3cnnc3)cc2c(=O)n1O | 0.0695 | > 10 | > 10 | – | – | – | – | – | – | – | – | – | – | – | –
14 | O=c1[nH]c2cc(C(F)(F)F)c([N+](=O)[O-])cc2c(=O)n1O | 0.0097 | > 10 | > 10 | 45.1 | 45.3 | 45.2 | 57.7 | 41.5 | 46.8 | 50.2 | 53.9 | 38.2 | 38.6 | 40.3 | 49.7
15 | O=C(Nc1ccccc1)Nc1ccc2[nH]c(=O)n(O)c(=O)c2c1 | 0.301 | > 10 | > 10 | – | – | – | – | – | – | – | – | – | – | – | –
16 | O=c1[nH]c2cc(C(F)(F)F)c(-n3cnnc3)cc2c(=O)n1O | – | > 10 | > 10 | – | – | – | – | – | – | – | – | – | – | – | –
17 | Nc1cc2c(=O)n(O)c(=O)[nH]c2cc1Cl | 0.0431 | > 10 | > 10 | – | – | – | – | – | – | – | – | – | – | – | –
18 | O=C(O)c1ccc(C(=O)Nc2cc3c(=O)n(O)c(=O)[nH]c3cc2Cl)cc1 | 0.0079 | > 10 | > 10 | – | – | – | – | – | – | – | – | – | – | – | –
19 | O=c1[nH]c2cc(Cl)c(-n3ccnc3)cc2c(=O)n1O | 0.0749 | > 10 | > 10 | – | – | – | – | – | – | – | – | – | – | – | –
20 | O=C(O)c1ccccc1C(=O)Nc1cc2c(=O)n(O)c(=O)[nH]c2cc1Cl | 0.0081 | > 10 | > 10 | – | – | – | – | – | – | – | – | – | – | – | –
21 | O=c1[nH]c2cc(Cl)c([N+](=O)[O-])cc2c(=O)n1O | – | > 10 | > 10 | 77.6 | 61.2 | 45.7 | 72.5 | 36.8 | 64.6 | 70.8 | 58.2 | 55.9 | 41.6 | 63.5 | 70.3
22 | Nc1ccc2[nH]c(=O)n(O)c(=O)c2c1 | 0.273 | > 10 | > 10 | – | – | – | – | – | – | – | – | – | – | – | –
23 | O=C(Nc1ccccc1)Nc1cc2c(=O)n(O)c(=O)[nH]c2cc1Cl | 0.0428 | > 10 | > 10 | – | – | – | – | – | – | – | – | – | – | – | –
24 | O=c1[nH]c2cc(Cl)ccc2c(=O)n1O | 0.0697 | > 10 | > 10 | – | – | – | – | – | – | – | – | – | – | – | –
25 | O=c1[nH]c2ccc([N+](=O)[O-])cc2c(=O)n1O | 0.0046 | > 10 | > 10 | 95.1 | 94.1 | 98.8 | 95.5 | 95.6 | 99.5 | 96.7 | 101 | 93.7 | 94.7 | 87.3 | 94.3
26 | O=C(NCc1ccccc1)Nc1cc2c(=O)n(O)c(=O)[nH]c2cc1Cl | 0.0069 | > 10 | > 10 | – | – | – | – | – | – | – | – | – | – | – | –
27 | O=C(O)c1ccccc1C(=O)Nc1ccc2[nH]c(=O)n(O)c(=O)c2c1 | 0.0625 | > 10 | > 10 | – | – | – | – | – | – | – | – | – | – | – | –
28 | O=c1[nH]c2cc(Cl)c(-n3cnnc3)cc2c(=O)n1O | 0.0333 | > 10 | > 10 | – | – | – | – | – | – | – | – | – | – | – | –
